A selection: hits, their analogues and other compounds. The true share with any hit is near 4.5%.
TAAR1 antag = antagonists of human TAAR1 | Q96RJ0 | CHO RD-HGA16 TAAR1, Fluo-8 calcium fluorescence, antagonist | inhibition, % at 3 µM | actives 1.5% (n = 360,000) | AID 624466;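 active means inhibition above a per-plate cutoff, the mean inhibition of test compounds on that plate plus 3 SD, cut at about 49% in these data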
Target sequence (Q96RJ0 whole entry, looked up): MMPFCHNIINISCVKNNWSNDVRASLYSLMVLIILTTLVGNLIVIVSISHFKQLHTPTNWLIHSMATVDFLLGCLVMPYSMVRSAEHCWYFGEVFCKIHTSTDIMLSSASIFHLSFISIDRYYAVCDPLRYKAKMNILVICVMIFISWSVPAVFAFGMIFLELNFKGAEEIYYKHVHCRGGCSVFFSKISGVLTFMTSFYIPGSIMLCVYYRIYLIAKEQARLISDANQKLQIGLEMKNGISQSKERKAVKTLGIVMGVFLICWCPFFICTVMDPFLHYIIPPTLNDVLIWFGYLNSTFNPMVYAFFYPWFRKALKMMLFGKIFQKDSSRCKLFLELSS
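Test system – hTAAR1-expressing CHO RD-HGA16 cells, Gα16-coupled · Reagent – β-PEA at EC80 concentration, post-compound challenge · Compound dosing – 3 µM, single point · Timing – 140 s kinetic read after compound, 140 s after agonist · Detection – Fluo-8 intracellular calcium dye fluorescence, real-time kinetic reads · Control set – DMSO and EC80 PEA controls · Repeats – n of 1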
TAAR1 ag = agonists of human TAAR1. Q96RJ0. CHO RD-HGA16 TAAR1, Fluo-8 calcium fluorescence; vehicle wells 0%, saturating PEA agonist 100%. activation, % at 3 µM. actives 0.99% (n = 360,000);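 active means activation above the mean activation of all test compounds in the run plus 3 SD, cut at about 38% in these data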
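test system = CHO RD-HGA16 cells carrying human TAAR1 plus Gα16 | schedule = 17-24 h seeding, 75 min 37 °C dye, 30 min RT | compound dosing = 3 µM single concentration | control set = DMSO and PEA EC100 | replicates = n 1 | signal = Fluo-8 fluorescence, 5 s baseline then 140 s kinetic read | measure = percent activation vs PEA EC100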
OX1R antag-1 = blocks the human orexin 1 receptor | O43613 | CHO/OX1R cells, Fluo-8 calcium fluorescence, orexin A | inhibition, % at 5 µM | actives 0.43% (n = 330,000) | AID 434989;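 active means inhibition above its plate's threshold, mean inhibition of all tested compounds on the plate plus 3 SD, cut at about 37% in these data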
Target sequence (O43613 whole entry, looked up): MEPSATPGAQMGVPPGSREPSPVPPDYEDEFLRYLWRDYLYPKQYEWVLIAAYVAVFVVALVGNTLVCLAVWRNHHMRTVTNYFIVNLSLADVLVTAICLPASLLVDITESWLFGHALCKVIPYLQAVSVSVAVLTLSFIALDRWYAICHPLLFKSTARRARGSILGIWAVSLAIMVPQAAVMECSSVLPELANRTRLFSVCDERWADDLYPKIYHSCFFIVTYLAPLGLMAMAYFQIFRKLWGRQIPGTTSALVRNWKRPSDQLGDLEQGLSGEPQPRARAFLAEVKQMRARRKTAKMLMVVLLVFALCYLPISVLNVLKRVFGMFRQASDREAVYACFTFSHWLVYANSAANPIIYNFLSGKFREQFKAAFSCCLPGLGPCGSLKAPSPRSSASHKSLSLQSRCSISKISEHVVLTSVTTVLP
GPR7 antag = blocks human GPR7 receptor signaling. AID 1861. inhibition, % at 4.4 µM. GPR7-expressing cells, fluorescence antagonist assay. P48145. actives 1.1% (n = 290,000); in the data active means inhibition above about 16%, passing the limit was not always enough;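 further: cells stimulated with the agonist NPW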
OX1R antag-2 = antagonists of human orexin 1 receptor (OX1R) | actives 1.8% (n = 330,000) | inhibition, % at 6.6 µM | AID 485270 | OX1R-expressing cells, FRET antagonist read-out; in the data active means inhibition mostly above about 38%, no sharp cut-off; inactive means mostly below about 40%
CHO parental Ca = signal in parental CHO cells, OX1R antagonist counter-screen. actives 0.63% (n = 330,000). parental CHO-K1, ATP-induced calcium, Fluo-8 fluorescence. inhibition, % at 5.6 µM. AID 463079;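 active means inhibition above that plate's mean sample inhibition plus 3 SD, cut at about 26% in these data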
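material = parental CHO cells | also added = ATP as calcium-mobilizing challenge | dosing = single point at 5.6 µM | detection = intracellular calcium via Fluo-8 no-wash fluorescent dye | read-out = % inhibition | benchmarks = low control ATP plus DMSO, high control DMSO only | repeats = one well per compound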
nonsel antag count = nonselective antagonism, TAAR1 counter-screen | shares compounds with TAAR1 antag | counterscreen cell line, calcium fluorescence, antagonist mode | inhibition, % at 3 µM | actives 77% (n = 2,400); in the data active means inhibition above about 22%;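 further: CHO-Ga16 host cells stimulated with ATP at an EC80 level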
TAAR1 antag conf = confirmation of human TAAR1 antagonists. shares compounds with TAAR1 antag. TAAR1-expressing cells, fluorescence antagonist read-out. inhibition, % at 3 µM. actives 40% (n = 2,400). AID 651785; in the data active means inhibition above about 49%;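 further: CHO-Ga16 host cells challenged with agonist PEA near its EC80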
Ga16 ag counter-1 = nonselective Ga16 agonist in TAAR1 antagonist counter-screen. shares compounds with TAAR1 antag. activation, % at 3 µM. AID 651953. Ga16-expressing cells, calcium fluorescence, agonist counterscreen. actives 18% (n = 2,400); in the data active means activation above about 12%
TAAR1 ag count = TAAR1 agonism, antagonist counter-screen; shares compounds with TAAR1 antag; hTAAR1 cell line, fluorescence activation, agonist mode; activation, % at 3 µM; actives 2% (n = 2,400); in the data active means activation above about 37%;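 further: CHO cells stably expressing TAAR1 with calcium dye readout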
TAAR1 ag conf = human TAAR1 agonism, confirmed; shares compounds with TAAR1 ag; CHO RD-HGA16 TAAR1, Fluo-8 calcium fluorescence; scaled: DMSO 0%, maximal phenethylamine 100%; activation, % at 3 µM; actives 82% (n = 2,400);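 active means activation above a cutoff set at the run's mean compound activation plus 3 SD, cut at about 39% in these data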
Ga16 ag counter-2 = counter-screen for TAAR1 agonists: nonselective agonists in parental cells | shares compounds with TAAR1 ag | CHO-Ga16 parental, Fluo-8 calcium fluorescence; normalized to maximal ATP response, DMSO zero | activation, % at 3 µM | actives 50% (n = 2,400) | AID 651787;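 active means activation above the run cutoff, the mean activation over all tested wells plus 3 SD, cut at about 12% in these data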
TAAR1 desensitize = counter-screen for human TAAR1 agonists: agonists that desensitize TAAR1; actives 46% (n = 2,400); shares compounds with TAAR1 ag; inhibition, % at 3 µM; CHO RD-HGA16 hTAAR1, Fluo-8 calcium, beta-PEA response inhibition;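 active means inhibition above the run cutoff, the mean inhibition of all test compounds plus 3 SD, cut at about 49% in these data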;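 further: beta-PEA stimulus applied at its EC80; loss of beta-PEA calcium signal after compound pretreatment read as receptor desensitization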
Ga16 antag count = counter-screen for TAAR1 agonists: nonselective Ga16 antagonists; shares compounds with TAAR1 ag; CHO-Ga16 ATP-induced calcium, Fluo-8 fluorescence; inhibition, % at 3 µM; actives 39% (n = 2,400); AID 651952;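 active means inhibition above the plate's mean compound inhibition plus 3 SD, computed per plate, cut at about 22% in these data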
A number is an active result; . = inactive; / = no result given.

SMILES | TAAR1 antag | TAAR1 ag | OX1R antag-1 | GPR7 antag | OX1R antag-2 | CHO parental Ca | TAAR1 ag conf | Ga16 ag counter-2 | TAAR1 desensitize | Ga16 antag count | others
COc1ccc(C(=O)NC(C)c2ccc(-n3ccnc3)cc2)cc1[N+](=O)[O-] (stereo not drawn) | . | . | . | . | . | . | / | / | / | /
COc1ccc(-c2csc(C(O)c3ccc(F)c(OC)c3)n2)cn1 (stereo not drawn) | . | . | / | / | / | / | / | / | / | /
CCOC(=O)c1[nH]c2ccccc2c1NC(=O)NC(C)C | . | . | . | . | . | . | / | / | / | /
C[C@@H]1CN([C@@H](C)CO)C(=O)CCCn2cc(nn2)CO[C@H]1CN(C)C(=O)Nc1cccc2ccccc12 | . | . | / | / | / | / | / | / | / | /
C=CCn1c(SCC(=O)N(CC)c2c(N)n(Cc3ccccc3)c(=O)[nH]c2=O)nnc1-c1ccccc1OC | . | 877 | / | / | / | / | . | . | . | .
O=C(Nc1ccc(Oc2ccc(NC(=O)c3ccco3)c(NC(=O)c3ccco3)c2)cc1)c1ccco1 | 61.8 | . | . | . | . | . | / | / | / | / | nonsel antag count=29.1;TAAR1 antag conf=55.6;Ga16 ag counter-1=.;TAAR1 ag count=.
O=C(OCC(=O)N1CCN(C(=O)c2ccco2)CC1)c1cc(-c2ccc(Cl)c(Cl)c2Cl)nc2ccccc12 | . | . | . | . | . | . | / | / | / | /
COC(=O)C1=C(C)N(Cc2ccccc2C(F)(F)F)C(=NCc2ccc(C(F)(F)F)cc2)NC1c1ccc(C(F)(F)F)cc1 (stereo not drawn) | . | . | / | / | / | / | / | / | / | /
CCNC(=O)N(C)C[C@H]1N[C@@](CC)(C(=O)OC)[C@H]2C(=O)N(C)C(=O)[C@@H]12 | . | . | . | / | . | . | / | / | / | /
Cc1cccc(Nc2nc(NCc3ccco3)c3ccccc3n2)c1 | . | 70 | . | . | . | 74 | 50 | . | . | 28
COc1cc2c(c(OC)c1OC)C1(CCCCC1)CC2NCC=C(C)C (stereo not drawn) | . | 50 | / | / | / | / | . | . | . | .
Nc1nc2c(nnn2Cc2ccc(Cl)c(Cl)c2)c(=O)[nH]1 | . | . | / | / | / | / | / | / | / | /
CCCCN(CCCC)Cc1cc(=O)oc2ccccc12 | . | . | / | / | / | / | / | / | / | /
CC(C)CN1CCC(=O)N([C@H](CSc2ccccc2)Cc2ccccc2)CC1 | 53 | . | . | . | . | . | / | / | / | / | nonsel antag count=.;TAAR1 antag conf=.;Ga16 ag counter-1=.;TAAR1 ag count=.
CC(C)C[C@H](NC(=O)c1cccs1)C(=O)N1CCC[C@H]1C(=O)NCc1ccccc1 | . | . | / | / | / | / | / | / | / | /
O=C(NCCc1ccccc1)C1CCCN(S(=O)(=O)c2cccc3nsnc23)C1 (stereo not drawn) | 72 | 97 | . | . | . | . | 85 | . | 91 | .
O=C(CCC(=O)N1CCOCC1)NCCc1ccc(F)cc1 | / | / | . | / | . | . | / | / | / | / | nonsel antag count=.;Ga16 ag counter-1=.
O=C1C=C(c2ccccc2)C(=O)N1Nc1ccccc1 | . | 51 | . | . | . | . | 70 | 48 | . | 35
O=c1[nH]n2c(=O)c3c([nH]c2c1N=Nc1cccc(Cl)c1)CCC3 | . | . | . | . | . | . | / | / | / | /
CC(C)CC(N)c1csc(Nc2cnccn2)n1 (stereo not drawn) | . | . | / | / | / | / | / | / | / | /
Cn1c(N2CCN(C(c3ccccc3)c3ccccc3)CC2)nc2c1c(=O)[nH]c(=O)n2C | 67 | . | . | . | . | . | / | / | / | / | nonsel antag count=31;TAAR1 antag conf=50;Ga16 ag counter-1=13;TAAR1 ag count=.
O=C(NC1CC2CCCC(C1)N2C(=O)Nc1ccc(Cl)c(C(F)(F)F)c1)C1CC1 (stereo not drawn) | . | . | . | . | . | . | / | / | / | /
CCCCn1c(N)c(N(CC(C)C)C(=O)c2cc(S(=O)(=O)N3CCCCC3)ccc2C)c(=O)[nH]c1=O | . | . | . | / | . | . | / | / | / | /
CN(Cc1c(F)cccc1Cl)C(=O)c1cccc(S(=O)(=O)N2CCN(Cc3ccccc3)CC2)c1 | . | . | / | / | / | / | / | / | / | /
CCC1CN(C(=O)N2CCC(C(=O)NCc3ccccc3C)CC2)c2ccccc2O1 (stereo not drawn) | . | . | . | . | . | . | / | / | / | /
SMILES | TAAR1 antag | TAAR1 ag | OX1R antag-1 | GPR7 antag | OX1R antag-2 | CHO parental Ca | TAAR1 ag conf | Ga16 ag counter-2 | TAAR1 desensitize | Ga16 antag count | others
Cn1c(N2CCCCC2)nc2c1c(=O)[nH]c(=O)n2C | . | . | . | . | . | . | / | / | / | /
COC(=O)C1=C(C)N(Cc2cccc(C(F)(F)F)c2)C(=NCC2CC2)NC1c1ccc(F)cc1 (stereo not drawn) | 101 | 96 | / | / | / | / | 101 | 72 | 94 | 81
COc1cccc(Nc2nc(NCCO)c3ccccc3n2)c1 | . | 50 | . | . | . | . | 80 | . | 60 | .
Cc1ccc(NS(=O)(=O)c2ccc(C(=O)NCc3ccncc3)cc2)cc1 | . | 69.2 | . | / | . | . | 60.6 | 25.3 | . | 31.9
CC(C)CN(CC(C)C)S(=O)(=O)N1CCC(C(=O)NCCc2ccc(Cl)cc2)CC1 | 49 | . | . | . | . | . | / | / | / | / | nonsel antag count=32;TAAR1 antag conf=53;Ga16 ag counter-1=.;TAAR1 ag count=.
O=C(Nc1ccc2c(c1)C(=O)N(c1ccccc1)C2=O)c1cccs1 | . | 57 | . | . | . | . | 46 | 25 | . | .
COc1ccc(-c2nc3c(c(=O)n(C)c(=O)n3C)n2CC2CC(c3ccccc3)=NO2)cc1OC (stereo not drawn) | 62 | . | . | . | . | . | / | / | / | / | nonsel antag count=30;TAAR1 antag conf=50;Ga16 ag counter-1=.;TAAR1 ag count=.
Cc1cc(C)nc(OC(C(=O)O)C(OCC(C)C)(c2ccccc2)c2ccccc2)n1 (stereo not drawn) | . | 108 | . | . | . | . | 125 | 74 | . | .
CCCNC(=O)/C=C/C(=O)O | . | . | . | . | . | . | / | / | / | /
CC1CCCCC12NC(=O)N(CC(=O)OCC(=O)Nc1ccc(F)cc1[N+](=O)[O-])C2=O (stereo not drawn) | 76 | . | . | / | . | . | / | / | / | / | nonsel antag count=32;TAAR1 antag conf=53;Ga16 ag counter-1=.;TAAR1 ag count=.
CC(=O)Nc1ccc(CN(C)c2c(C)nc3ccc(C(=O)NCCCn4ccnc4)cn23)cc1 | . | . | / | / | / | / | / | / | / | /
COC(=O)c1ccccc1NC(=O)CN1C(=O)CSC1=O | . | . | . | . | . | . | / | / | / | /
CCCCn1c(N)c(N(CCC(C)C)C(=O)COC(=O)c2cccnc2Cl)c(=O)[nH]c1=O | . | . | . | / | . | . | / | / | / | /
O=C(NCCN1CCOCC1)c1ccc(/C=C2\Sc3ccccc3N(Cc3ccccc3F)C2=O)cc1 | 69 | . | . | . | . | . | / | / | / | / | nonsel antag count=34;TAAR1 antag conf=50;Ga16 ag counter-1=13;TAAR1 ag count=.
